Measurements: PubChem BioAssay AID652236 (Johns Hopkins Ion Channel Center, 2013)
Fewer than 10 of roughly 2,300 compounds were called active.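 The calls were made as follows: active = duplicate-mean ratio percent above the mean of iodide-only control wells, which defines zero, plus 5 of their SD; inactive = the rest.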 A selection follows.

Target: Chloride channel protein 1 (Rattus norvegicus) (UniProt P35524)
Test: ClC-1 chloride channel inhibition, selectivity assay for TMEM16A inhibitor project, cell-based, voltage-dependent ClC-1 (AID 652236);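 also: higher percent means stronger block of ClC-1 iodide influx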
Settings: CHO ClC-1-YFP, iodide influx fluorescence quench; at 10 µM; iodide control reads 0, buffer control 100
How it was run: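 material = ClC-1 CHO cells with mutant YFP H148Q/I152L | buffer or medium = HBSS-HEPES pH 7.4, sodium gluconate substituted for NaCl | times = 20 min room-temperature pre-incubation, 10 s baseline, 50 s post-iodide reads | signal = kinetic iodide-induced YFP fluorescence quench, 1 Hz | control set = buffer-only controls and iodide controls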

Chloride channel protein 1 (Rattus norvegicus), sequence (P35524 whole entry, looked up): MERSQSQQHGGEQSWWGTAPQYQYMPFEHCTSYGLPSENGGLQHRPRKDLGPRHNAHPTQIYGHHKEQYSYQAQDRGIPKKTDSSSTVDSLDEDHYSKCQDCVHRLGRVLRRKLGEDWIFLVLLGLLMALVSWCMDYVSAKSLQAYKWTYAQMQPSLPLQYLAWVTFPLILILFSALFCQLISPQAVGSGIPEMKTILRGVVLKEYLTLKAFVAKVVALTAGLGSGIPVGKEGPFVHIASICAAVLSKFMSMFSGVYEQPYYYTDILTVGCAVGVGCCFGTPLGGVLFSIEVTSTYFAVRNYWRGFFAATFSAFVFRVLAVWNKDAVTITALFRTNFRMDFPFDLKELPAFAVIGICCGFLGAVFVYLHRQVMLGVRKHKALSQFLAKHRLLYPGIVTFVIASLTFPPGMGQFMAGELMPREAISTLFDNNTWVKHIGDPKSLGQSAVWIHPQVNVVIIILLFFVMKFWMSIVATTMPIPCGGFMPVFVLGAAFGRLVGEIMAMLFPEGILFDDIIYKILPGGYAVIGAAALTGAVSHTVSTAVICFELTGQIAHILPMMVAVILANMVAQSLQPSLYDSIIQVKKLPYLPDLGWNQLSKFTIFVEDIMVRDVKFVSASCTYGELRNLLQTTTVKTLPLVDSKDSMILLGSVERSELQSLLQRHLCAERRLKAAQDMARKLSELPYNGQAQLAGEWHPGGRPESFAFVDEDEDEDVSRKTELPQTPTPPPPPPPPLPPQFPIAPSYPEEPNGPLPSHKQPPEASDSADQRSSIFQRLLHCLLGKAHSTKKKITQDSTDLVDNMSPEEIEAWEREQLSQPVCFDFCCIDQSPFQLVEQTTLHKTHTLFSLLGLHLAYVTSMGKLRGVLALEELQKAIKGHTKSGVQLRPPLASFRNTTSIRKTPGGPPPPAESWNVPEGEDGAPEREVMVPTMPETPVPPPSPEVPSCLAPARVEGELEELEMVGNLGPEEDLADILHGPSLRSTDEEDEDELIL

Compound | ratio percent
Cc1[nH]n(-c2cccc(Cl)c2)c(=O)c1-c1ccc(Cl)cc1 | -15% (inactive)
COC(=O)c1ccc(NC(=O)c2ccccc2NS(=O)(=O)c2ccccc2)cc1 | -22.5% (inactive)
Cc1noc(C)c1COC(=O)c1cc2ccccc2cc1O | -10.5% (inactive)
CCOC(=O)N1CC=C2C(C#N)=C(N)C(C#N)(C#N)[C@H](c3cccs3)[C@H]2C1 | -6.5% (inactive)
CCOC(=O)c1cccc(NC(=O)CCn2nnc3ccccc32)c1 | -15% (inactive)
COc1cccc(CNS(=O)(=O)c2ccc3c(c2)CC(C)N3C(=O)C2CCC2)c1 (stereo unspecified) | -19.5% (inactive)
O=C(Nc1cccc(S(=O)(=O)Nc2ccc(Cl)cc2)c1)c1ccc2c(c1)OCCO2 | -24.5% (inactive)
Cc1nc2ccccc2cc1OCc1ccc(F)cc1 | -17% (inactive)
CCCC(=O)Nc1ccccc1N1CCN(C(=O)c2ccccc2)CC1 | -12.5% (inactive)
CC1CCN(C(=O)c2ccc(CSc3ccc(Cl)cc3)cc2)CC1 | -22.5% (inactive)
CC(=O)c1c(C)[nH]c(C(=O)COC(=O)c2cccc(S(=O)(=O)N(C)c3ccccc3)c2)c1C | -31% (inactive)
CN1c2ccc(C=O)c3c(C=O)ccc(c23)N(C)C1(C)C | -24.5% (inactive)
COc1ccc(C(=O)NC2CCCc3c2cnn3-c2cccc(C)c2C)c(OC)n1 (stereo unspecified) | -21.5% (inactive)
COc1ccc(CNc2nnnn2C)cc1 | -10.5% (inactive)
CCOC(=O)C1=C(CN2CCc3ccccc32)NC(=O)NC1c1cccc([N+](=O)[O-])c1 (stereo unspecified) | -12% (inactive)
CSc1nnc2c(n1)OC(c1ccsc1)N(C(C)=O)c1ccccc1-2 (stereo unspecified) | -3.5% (inactive)
Cc1nc(C)c(-c2csc(NCCc3ccccc3)n2)s1 | -9% (inactive)
CSc1nsc(NC(=O)Nc2ccccc2)n1 | -7.5% (inactive)
N#Cc1nc(N)nc(N(c2ccccc2)c2ccccc2)n1 | -2% (inactive)
CCCc1cc(=S)n2c([nH]c3ccccc32)c1C#N | -9.5% (inactive)
C=CCn1c(SCC(=O)Nc2nc3ccccc3s2)nnc1-c1ccccc1O | -17.5% (inactive)

Compound | ratio percent
CCCCNC(=O)CSc1nc2n[nH]c(C)c2c(=N)n1-c1cccc(Cl)c1C | -4.5% (inactive)
COc1ccc(OCC(=O)NCCc2ccc(S(N)(=O)=O)cc2)cc1 | -14% (inactive)
O=c1cc(C(F)(F)F)[nH]c(=O)n1C1CCCCC1 | 0% (inactive)
Cc1ccc(-n2ncc3c(N4CCN(c5ccc(F)cc5)CC4)ncnc32)c(C)c1 | -13% (inactive)
Cc1cccc(N=Nc2c(O)[nH]c3ccc(F)cc23)c1 | 2.5% (inactive)
Cc1ccc(C)c(N2CCN(C(=O)CCCCn3c(=O)[nH]c4ccccc4c3=O)CC2)c1 | -2% (inactive)
CC(C)CNC(=S)NNC(=O)c1nn(C)cc1Cl | -14% (inactive)
CCOC(=O)N1CCN(C(=O)c2ccc3c(c2)N(Cc2ccc(C)cc2)CCS3)CC1 | -13% (inactive)
Cc1ccc(C)c(N2CCN(S(=O)(=O)c3ccc4c(c3)oc(=O)n4C)CC2)c1 | -27.5% (inactive)
COc1ccc(-n2c(C)cc(C(=O)CSc3nnc(-c4cccs4)o3)c2C)cc1 | -7% (inactive)
Cn1c(CN2CCOCC2)nc2cc(NC(=O)c3ccc(Cl)cc3)ccc21 | -9% (inactive)
Cc1ccc2c(c1)N(S(=O)(=O)c1cc(-c3cc(C)no3)ccc1C)CCO2 | -4% (inactive)
Cc1ccc(N2C(=O)S/C(=C/c3cn(C)c4ccccc34)C2=O)cc1 | -10% (inactive)
CCCCn1ccnc1C(=O)c1cccc(S(=O)(=O)N2c3ccccc3CC2C)c1 (stereo unspecified) | -3% (inactive)
CCN(CC)S(=O)(=O)c1ccc(N(C)Cc2ccc(C(F)(F)F)cc2)nc1 | -9% (inactive)
O=C(COc1ccccc1)NCc1ccc2c(c1)OCO2 | -4.5% (inactive)
Cc1ccc(C(=O)O)cc1-c1ccc(/C=C2\SC(=O)N(CC(=O)Nc3ccc4c(c3)OCO4)C2=O)o1 | -5.5% (inactive)
COc1ccc(CN(C)C(=O)CC(c2ccccc2)c2ccccc2)cc1 | -8.5% (inactive)
CC(=O)c1cc(CN2CCC(C(=O)Nc3cccc(-c4cscn4)c3)CC2)cs1 | -16.5% (inactive)
O=C1NC(=O)C2C1C(c1ccc([N+](=O)[O-])cc1)=NN2Cc1ccccc1 (stereo unspecified) | -32% (inactive)
